ChEMBL document CHEMBL3792346, “Thiazolino 2-Pyridone Amide Inhibitors of Chlamydia trachomatis Infectivity” (J Med Chem, 2016)

What was measured:
Chlamydia trachomatis [1] = assay: Antimicrobial activity against Chlamydia trachomatis serovar LGV-L2 infected in human HeLa cells assessed as concentration require to reduce relative inclusion forming units by 95% after 48 hrs; format: functional
Procedure, shortened: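 HeLa cells infected with LGV-L2 at MOI 0.1-0.5; compounds added at 1 hpi, tested at 2.5 µM then 5 or 10 µM or 1, 0.5, 0.25, 0.1 µM; after ~48 h, osmotic lysis, SPG restored, 10-fold dilutions reinfect fresh HeLa; IFUs counted by automated imaging versus DMSO; Reinfect95 = lowest concentration consistently giving 95% IFU reduction; ≥2 experiments in triplicate.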

[2] = Cytotoxicity against human HeLa cells assessed as cell viability at 10 uM after 48 hrs by resazurin assay relative to control; format: cell-based; details: read-out: Activity
Procedure, shortened: (§1)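 Uninfected HeLa seeded in RPMI, next day switched to colorless DMEM with 10% FBS, 2 mM glutamine; compounds added in triplicate, 48 h at 37 °C; resazurin added, 3 h at 37 °C dark; fluorescence ex 535/em 595 nm; cell-free wells with compound check direct resazurin reduction; mean of three experiments in triplicate, SD over nine replicates.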

[3] = Cytotoxicity against human HeLa cells assessed as cell viability at 25 uM after 48 hrs by resazurin assay relative to control; format: cell-based; details: read-out: Activity; procedure, shortened: as §1
Chlamydia trachomatis [4] = assay: Antimicrobial activity against Chlamydia trachomatis serovar D infected in human HeLa cells assessed as decrease in relative inclusion forming units measured 44 to 48 hrs post infection by DAPI staining-based assay; format: functional, organism-based
Chlamydia trachomatis [5] = assay: Antimicrobial activity against Chlamydia trachomatis serovar LGV-L2 infected in human HeLa cells assessed as decrease in relative inclusion forming units measured 44 to 48 hrs post infection by DAPI staining-based assay; format: functional, organism-based
Procedure, shortened: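 HeLa229 cells infected with serovar LGV-L2 at MOI 0.3; compounds in DMSO added at 1 hpi as 8-step halving dilutions from 2 to 0.0156 µM; after 44-48 h, osmotic lysis with cold water, SPG restored, lysate 10-fold serially diluted onto fresh HeLa; after 44-48 h, methanol-fixed, anti-Chlamydia/FITC stained, IFUs counted by automated scanner relative to DMSO; EC50 by nonlinear regression, ≥3 independent experiments.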

| SMILES | Activity (Chlamydia trachomatis [1]) [µM] | viability at 48 h, 10 µM [2] [%] | viability at 48 h, 25 µM [3] [%] | EC50 (Chlamydia trachomatis [4]) [nM] | EC50 (Chlamydia trachomatis [5]) [nM] |
| --- | --- | --- | --- | --- | --- |
| O=C(Nc1ccccc1)[C@@H]1CSc2c(C3CC3)c(Cc3cccc4ccccc34)cc(=O)n21 | 2.5 | 100 | – | – | – |
| CN(C(=O)C1CSc2c(C3CC3)c(Cc3cccc4ccccc34)cc(=O)n21)c1ccccc1 (stereo not drawn) | 5 | 96 | – | – | – |
| O=C(Nc1ccccc1F)C1CSc2c(C3CC3)c(Cc3cccc4ccccc34)cc(=O)n21 (stereo not drawn) | 2.5 | 96 | – | – | – |
| O=C(O)c1c(Cc2cccc3ccccc23)c(C2CC2)c2n(c1=O)C(C(=O)Nc1ccccc1)CS2 (stereo not drawn) | > 10 | 103 | – | – | – |
| O=C(Nc1ccccn1)C1CSc2c(C3CC3)c(Cc3cccc4ccccc34)cc(=O)n21 (stereo not drawn) | 10 | 90 | – | – | – |
| O=C(Nc1ccc(F)cc1)C1CSc2c(C3CC3)c(Cc3cccc4ccccc34)cc(=O)n21 (stereo not drawn) | 2.5 | 98 | – | – | – |
| Cc1ccc(NC(=O)C2CSc3c(C4CC4)c(Cc4cccc5ccccc45)c(N)c(=O)n32)cc1 (stereo not drawn) | 0.25 | 98 | 98 | 99 | 140 |
| Cc1cccc(NC(=O)C2CSc3c(C4CC4)c(Cc4cccc5ccccc45)c(N)c(=O)n32)c1 (stereo not drawn) | 1 | 98 | 97 | 124 | 147 |
| O=C(Nc1ccccc1)[C@H]1CSc2c(C3CC3)c(Cc3cccc4ccccc34)cc(=O)n21 | 2.5 | 100 | – | – | – |
| CCc1cccc(NC(=O)C2CSc3c(C4CC4)c(Cc4cccc5ccccc45)cc(=O)n32)c1 (stereo not drawn) | 2.5 | 100 | – | – | – |
| CNC(=O)C1CSc2c(C3CC3)c(Cc3cccc4ccccc34)cc(=O)n21 (stereo not drawn) | 10 | 93 | – | – | – |
| O=C(Nc1cccnc1)C1CSc2c(C3CC3)c(Cc3cccc4ccccc34)cc(=O)n21 (stereo not drawn) | 10 | 77 | – | – | – |
| O=C(C1CSc2c(C3CC3)c(Cc3cccc4ccccc34)cc(=O)n21)N1CCCCC1 (stereo not drawn) | >10 | 86 | – | – | – |
| O=C(Nc1ccncn1)C1CSc2c(C3CC3)c(Cc3cccc4ccccc34)cc(=O)n21 (stereo not drawn) | 2.5 | 92 | – | – | – |
| O=C(Nc1ccccc1)C1CSc2c(C3CC3)c(Cc3ccccc3)cc(=O)n21 (stereo not drawn) | 2.5 | 96 | – | – | – |
| O=C(Nc1cccc(Cl)c1)C1CSc2c(C3CC3)c(Cc3cccc4ccccc34)cc(=O)n21 (stereo not drawn) | 2.5 | 100 | – | – | – |
| O=C(Nc1ccc(Cl)cc1)C1CSc2c(C3CC3)c(Cc3cccc4ccccc34)cc(=O)n21 (stereo not drawn) | 2.5 | 94 | – | – | – |
| Cc1ccc(NC(=O)C2CSc3c(C4CC4)c(Cc4ccc(Cl)cc4)cc(=O)n32)cc1 (stereo not drawn) | 1 | 89 | – | – | – |
| Cc1cccc(Cc2cc(=O)n3c(c2C2CC2)SCC3C(=O)Nc2ccccc2)c1 (stereo not drawn) | 2.5 | 87 | – | – | – |
| Cc1cccc(Cc2cc(=O)n3c(c2C2CC2)SCC3C(=O)Nc2ccccc2)c1C (stereo not drawn) | 2.5 | 91 | – | – | – |
| CON(C)C(=O)C1CSc2c(C3CC3)c(Cc3cccc4ccccc34)cc(=O)n21 (stereo not drawn) | >10 | 88 | – | – | – |
| O=C(NC1CCCCC1)C1CSc2c(C3CC3)c(Cc3cccc4ccccc34)cc(=O)n21 (stereo not drawn) | 10 | 88 | – | – | – |
| O=C(Nc1ccccc1)C1CSc2c(C3CC3)c(Cc3cccc4ccccc34)cc(=O)n21 (racemic) | 2.5 | 100 | – | – | – |
| Nc1c(Cc2cccc3ccccc23)c(C2CC2)c2n(c1=O)C(C(=O)Nc1ccncn1)CS2 (stereo not drawn) | 2.5 | 99 | 88 | – | – |
| Cc1ccc(NC(=O)C2CSc3c(C4CC4)c(Cc4ccc(Cl)cc4)c(N)c(=O)n32)cc1 (stereo not drawn) | 2.5 | 101 | 102 | 270 | 266 |

| SMILES | Activity (Chlamydia trachomatis [1]) [µM] | viability at 48 h, 10 µM [2] [%] | viability at 48 h, 25 µM [3] [%] | EC50 (Chlamydia trachomatis [4]) [nM] | EC50 (Chlamydia trachomatis [5]) [nM] |
| --- | --- | --- | --- | --- | --- |
| Cc1ccc(NC(=O)C2CSc3c(C4CC4)c(Cc4cccc(C)c4C)c(N)c(=O)n32)cc1 (stereo not drawn) | 1 | 101 | 102 | 274 | 281 |
| Cc1ccc(NC(=O)C2CSc3c(C4CC4)c(Cc4cccc(C)c4C)cc(=O)n32)cc1 (stereo not drawn) | 1 | 95 | – | – | – |
| O=C(NCc1ccccc1)C1CSc2c(C3CC3)c(Cc3cccc4ccccc34)cc(=O)n21 (stereo not drawn) | 2.5 | 93 | – | – | – |
| O=C(Nc1ccccc1)[C@@H]1CSc2c(C3CC3)c(Cc3cccc4ccccc34)c(CN3CCOCC3)c(=O)n21 | 5 | 99 | – | – | – |
| Cc1ccc(Cc2cc(=O)n3c(c2C2CC2)SCC3C(=O)Nc2ccccc2)cc1C (stereo not drawn) | 2.5 | 91 | – | – | – |
| NC(=O)c1ccc(NC(=O)C2CSc3c(C4CC4)c(Cc4cccc5ccccc45)c(N)c(=O)n32)cc1 (stereo not drawn) | >10 | 103 | – | – | – |
| O=C(Nc1nccs1)C1CSc2c(C3CC3)c(Cc3cccc4ccccc34)cc(=O)n21 (stereo not drawn) | 5 | 96 | – | – | – |
| CNC(=O)c1cccc(NC(=O)C2CSc3c(C4CC4)c(Cc4cccc5ccccc45)cc(=O)n32)c1 (stereo not drawn) | 10 | 93 | – | – | – |
| O=C(Nc1cccc(C(F)(F)F)c1)C1CSc2c(C3CC3)c(Cc3cccc4ccccc34)cc(=O)n21 (stereo not drawn) | 2.5 | 95 | – | – | – |
| Cc1cc(=O)n2c(c1C1CC1)SCC2C(=O)Nc1ccccc1 (stereo not drawn) | 10 | 99 | – | – | – |
| O=C(Nc1ccncc1)C1CSc2c(C3CC3)c(Cc3cccc4ccccc34)cc(=O)n21 (stereo not drawn) | 5 | 69 | – | – | – |
| O=C(Nc1ccccc1)C1CSc2c(C3CC3)c(Cc3cccc(Cl)c3Cl)cc(=O)n21 (stereo not drawn) | 2.5 | 85 | – | – | – |
| NS(=O)(=O)c1ccc(NC(=O)C2CSc3c(C4CC4)c(Cc4cccc5ccccc45)cc(=O)n32)cc1 (stereo not drawn) | 10 | 95 | – | – | – |
| Cc1cccc(NC(=O)C2CSc3c(C4CC4)c(Cc4cccc5ccccc45)cc(=O)n32)c1 (stereo not drawn) | 1 | 99 | 100 | – | 102 |
| O=C(C1CSc2c(C3CC3)c(Cc3cccc4ccccc34)cc(=O)n21)N1CCOCC1 (stereo not drawn) | >10 | 90 | – | – | – |
| O=C(Nc1ccccc1)C1CSc2c(C3CC3)c(Cc3cccc4ncccc34)cc(=O)n21 (stereo not drawn) | 10 | 91 | – | – | – |
| O=C(Nc1cccc(F)c1)C1CSc2c(C3CC3)c(Cc3cccc4ccccc34)cc(=O)n21 (stereo not drawn) | 2.5 | 96 | – | – | – |
| COc1cccc(NC(=O)C2CSc3c(C4CC4)c(Cc4cccc5ccccc45)cc(=O)n32)c1 (stereo not drawn) | 2.5 | 98 | – | – | – |
| COc1ccc(NC(=O)C2CSc3c(C4CC4)c(Cc4cccc5ccccc45)cc(=O)n32)cc1 (stereo not drawn) | 2.5 | 100 | – | – | – |
| Cc1ccc(NC(=O)C2CSc3c(C4CC4)c(Cc4cccc5ccccc45)cc(=O)n32)cc1 (stereo not drawn) | 2.5 | 97 | – | – | – |
| COc1ccc(Cc2cc(=O)n3c(c2C2CC2)SCC3C(=O)Nc2ccccc2)cc1 (stereo not drawn) | 2.5 | 103 | – | – | – |
| NC(=O)c1ccc(NC(=O)C2CSc3c(C4CC4)c(Cc4cccc5ccccc45)cc(=O)n32)cc1 (stereo not drawn) | 2.5 | 98 | – | – | – |
| CN1CCN(C(=O)C2CSc3c(C4CC4)c(Cc4cccc5ccccc45)cc(=O)n32)CC1 (stereo not drawn) | >10 | 96 | – | – | – |
| O=C(Nc1ccccc1)C1CSc2c(C3CC3)c(Cc3ccc(Cl)cc3)cc(=O)n21 (stereo not drawn) | 2.5 | 94 | – | – | – |
